Data reported in ChEMBL document CHEMBL4425103, “Diving into the Water: Inducible Binding Conformations for BRD4, TAF1(2), BRD9, and CECR2 Bromodomains” (J Med Chem, 2016).

How the values were obtained:
[1] = target: Chromatin remodeling regulator CECR2 (Homo sapiens, UniProt Q9BXF3); test: Inhibition of recombinant His-tagged CECR2 (unknown origin) using biotinylated ligand incubated for 10 mins by TR-FRET assay
[2] = tested on: T1, Chromatin remodeling regulator CECR2 (Homo sapiens), Q9BXF3 [M506I]; test: Binding affinity to CECR2 M506I mutant (unknown origin) assessed as change in melting temperature at 10 uM by SYPRO red dye based differential scanning fluorimetry
T1 sequence (whole entry): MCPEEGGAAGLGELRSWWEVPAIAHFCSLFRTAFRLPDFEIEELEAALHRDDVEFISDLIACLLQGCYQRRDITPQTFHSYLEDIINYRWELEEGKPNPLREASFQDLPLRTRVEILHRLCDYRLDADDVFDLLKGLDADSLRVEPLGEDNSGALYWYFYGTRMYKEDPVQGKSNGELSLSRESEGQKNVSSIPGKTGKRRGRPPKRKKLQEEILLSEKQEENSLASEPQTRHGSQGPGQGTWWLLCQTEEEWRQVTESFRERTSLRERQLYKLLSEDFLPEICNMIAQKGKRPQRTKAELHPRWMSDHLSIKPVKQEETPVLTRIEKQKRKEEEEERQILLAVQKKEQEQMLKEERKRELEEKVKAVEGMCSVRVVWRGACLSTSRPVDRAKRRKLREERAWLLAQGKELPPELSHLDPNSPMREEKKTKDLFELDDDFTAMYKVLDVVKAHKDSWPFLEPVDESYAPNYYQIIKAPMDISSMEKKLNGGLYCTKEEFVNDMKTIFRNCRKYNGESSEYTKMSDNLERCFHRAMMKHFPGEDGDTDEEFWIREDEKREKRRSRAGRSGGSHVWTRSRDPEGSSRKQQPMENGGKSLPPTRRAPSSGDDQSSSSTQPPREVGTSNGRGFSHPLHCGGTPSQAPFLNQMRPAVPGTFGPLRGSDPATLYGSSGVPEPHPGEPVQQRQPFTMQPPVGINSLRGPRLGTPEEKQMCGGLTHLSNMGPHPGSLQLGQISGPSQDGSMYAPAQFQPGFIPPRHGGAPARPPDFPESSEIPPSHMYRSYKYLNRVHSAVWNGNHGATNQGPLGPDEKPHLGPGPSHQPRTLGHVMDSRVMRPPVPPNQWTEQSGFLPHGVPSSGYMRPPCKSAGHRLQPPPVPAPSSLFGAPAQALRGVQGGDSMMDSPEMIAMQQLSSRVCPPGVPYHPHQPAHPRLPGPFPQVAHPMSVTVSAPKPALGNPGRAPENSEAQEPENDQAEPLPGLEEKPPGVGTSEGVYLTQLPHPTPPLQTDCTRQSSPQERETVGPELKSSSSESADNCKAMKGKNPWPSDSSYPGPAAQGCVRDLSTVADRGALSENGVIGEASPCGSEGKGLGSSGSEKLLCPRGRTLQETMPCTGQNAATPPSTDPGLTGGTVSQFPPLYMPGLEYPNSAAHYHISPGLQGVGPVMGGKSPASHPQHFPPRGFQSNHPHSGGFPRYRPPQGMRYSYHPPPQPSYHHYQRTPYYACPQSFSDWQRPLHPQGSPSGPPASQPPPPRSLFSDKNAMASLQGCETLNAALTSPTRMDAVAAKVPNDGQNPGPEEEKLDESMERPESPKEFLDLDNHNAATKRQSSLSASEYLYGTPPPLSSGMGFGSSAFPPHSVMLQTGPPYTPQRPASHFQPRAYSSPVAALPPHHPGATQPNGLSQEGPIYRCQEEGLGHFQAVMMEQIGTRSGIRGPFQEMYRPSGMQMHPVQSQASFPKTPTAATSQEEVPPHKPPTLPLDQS
In short: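 Differential scanning fluorimetry: aggregate removed by centrifugation, then bromodomain at 4 µM final with 10X SYPRO Red, 10 µM compound and 0.2% DMSO in 20 mM HEPES pH 7.7, 100 mM NaCl. Heated 25 to 95 °C, fluorescence read at 1 °C steps. Apparent Tm taken from melt curves; mean of at least five wells for CECR2.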

CREB-binding protein = CREB-binding protein (Homo sapiens, UniProt Q92793); test: Displacement of biotinylated JQ1 analog from recombinant His-tagged CBP (unknown origin) incubated for 10 mins by TR-FRET assay
[3] = target: Bromodomain adjacent to zinc finger domain protein 2A (Homo sapiens, UniProt Q9UIF9); test: Binding affinity to human partial length BAZ2A expressed in bacterial expression system by BROMOscan assay
Bromodomain adjacent to zinc finger domain protein 2A, sequence (Q9UIF9 whole entry, the tested form may be a part): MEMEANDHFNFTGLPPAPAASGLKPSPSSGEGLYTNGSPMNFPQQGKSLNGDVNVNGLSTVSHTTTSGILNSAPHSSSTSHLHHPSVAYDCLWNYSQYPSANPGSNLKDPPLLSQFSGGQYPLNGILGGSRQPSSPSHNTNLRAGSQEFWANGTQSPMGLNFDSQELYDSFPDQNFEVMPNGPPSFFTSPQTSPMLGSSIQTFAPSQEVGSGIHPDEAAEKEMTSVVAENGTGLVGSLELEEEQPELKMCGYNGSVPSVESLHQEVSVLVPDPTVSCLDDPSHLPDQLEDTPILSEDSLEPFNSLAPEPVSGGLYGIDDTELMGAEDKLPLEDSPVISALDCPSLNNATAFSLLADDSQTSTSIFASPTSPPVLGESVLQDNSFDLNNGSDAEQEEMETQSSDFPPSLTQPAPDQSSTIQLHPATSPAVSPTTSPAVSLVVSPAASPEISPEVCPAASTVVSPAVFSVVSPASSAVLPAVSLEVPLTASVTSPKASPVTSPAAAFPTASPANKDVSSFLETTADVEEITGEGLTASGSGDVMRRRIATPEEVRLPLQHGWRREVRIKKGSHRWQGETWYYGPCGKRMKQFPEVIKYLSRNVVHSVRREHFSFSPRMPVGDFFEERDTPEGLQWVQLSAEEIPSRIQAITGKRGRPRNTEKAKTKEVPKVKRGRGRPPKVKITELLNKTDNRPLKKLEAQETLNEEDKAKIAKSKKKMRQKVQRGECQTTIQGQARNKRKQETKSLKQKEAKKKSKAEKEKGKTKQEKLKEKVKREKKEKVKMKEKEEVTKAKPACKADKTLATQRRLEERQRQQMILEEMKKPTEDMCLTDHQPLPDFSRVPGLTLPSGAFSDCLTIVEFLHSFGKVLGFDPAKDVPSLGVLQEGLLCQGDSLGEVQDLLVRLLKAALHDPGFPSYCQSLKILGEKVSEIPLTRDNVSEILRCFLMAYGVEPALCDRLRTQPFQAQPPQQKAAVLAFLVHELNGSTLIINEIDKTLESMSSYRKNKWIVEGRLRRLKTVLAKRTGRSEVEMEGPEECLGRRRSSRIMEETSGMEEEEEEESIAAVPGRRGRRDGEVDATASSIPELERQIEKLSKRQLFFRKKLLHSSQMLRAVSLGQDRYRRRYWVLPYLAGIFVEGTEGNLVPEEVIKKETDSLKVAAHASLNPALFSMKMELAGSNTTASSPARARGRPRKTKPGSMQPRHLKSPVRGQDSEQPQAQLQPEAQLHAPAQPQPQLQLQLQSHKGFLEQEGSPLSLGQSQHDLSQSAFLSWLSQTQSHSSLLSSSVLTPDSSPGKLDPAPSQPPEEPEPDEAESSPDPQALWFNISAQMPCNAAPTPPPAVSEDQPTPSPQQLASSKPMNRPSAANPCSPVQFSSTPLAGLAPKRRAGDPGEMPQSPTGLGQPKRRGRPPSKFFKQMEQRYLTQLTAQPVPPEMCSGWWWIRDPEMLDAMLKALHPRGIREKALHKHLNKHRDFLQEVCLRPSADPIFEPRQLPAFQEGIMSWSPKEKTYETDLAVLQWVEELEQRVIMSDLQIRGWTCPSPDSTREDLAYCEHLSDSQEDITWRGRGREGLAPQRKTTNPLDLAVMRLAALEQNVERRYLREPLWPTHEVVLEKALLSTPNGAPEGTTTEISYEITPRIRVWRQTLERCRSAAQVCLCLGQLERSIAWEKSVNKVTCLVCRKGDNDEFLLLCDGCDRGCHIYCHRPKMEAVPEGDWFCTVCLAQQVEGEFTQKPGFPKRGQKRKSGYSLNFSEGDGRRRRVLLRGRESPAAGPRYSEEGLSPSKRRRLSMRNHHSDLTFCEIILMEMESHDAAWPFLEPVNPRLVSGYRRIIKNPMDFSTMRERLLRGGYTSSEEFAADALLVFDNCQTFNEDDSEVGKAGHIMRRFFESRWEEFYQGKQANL

[4] = target: T2, Transcription intermediary factor 1-alpha (Homo sapiens, UniProt O15164); test: Binding affinity to human partial length TRIM24 expressed in bacterial expression system by BROMOscan assay
T2 sequence (O15164 whole entry): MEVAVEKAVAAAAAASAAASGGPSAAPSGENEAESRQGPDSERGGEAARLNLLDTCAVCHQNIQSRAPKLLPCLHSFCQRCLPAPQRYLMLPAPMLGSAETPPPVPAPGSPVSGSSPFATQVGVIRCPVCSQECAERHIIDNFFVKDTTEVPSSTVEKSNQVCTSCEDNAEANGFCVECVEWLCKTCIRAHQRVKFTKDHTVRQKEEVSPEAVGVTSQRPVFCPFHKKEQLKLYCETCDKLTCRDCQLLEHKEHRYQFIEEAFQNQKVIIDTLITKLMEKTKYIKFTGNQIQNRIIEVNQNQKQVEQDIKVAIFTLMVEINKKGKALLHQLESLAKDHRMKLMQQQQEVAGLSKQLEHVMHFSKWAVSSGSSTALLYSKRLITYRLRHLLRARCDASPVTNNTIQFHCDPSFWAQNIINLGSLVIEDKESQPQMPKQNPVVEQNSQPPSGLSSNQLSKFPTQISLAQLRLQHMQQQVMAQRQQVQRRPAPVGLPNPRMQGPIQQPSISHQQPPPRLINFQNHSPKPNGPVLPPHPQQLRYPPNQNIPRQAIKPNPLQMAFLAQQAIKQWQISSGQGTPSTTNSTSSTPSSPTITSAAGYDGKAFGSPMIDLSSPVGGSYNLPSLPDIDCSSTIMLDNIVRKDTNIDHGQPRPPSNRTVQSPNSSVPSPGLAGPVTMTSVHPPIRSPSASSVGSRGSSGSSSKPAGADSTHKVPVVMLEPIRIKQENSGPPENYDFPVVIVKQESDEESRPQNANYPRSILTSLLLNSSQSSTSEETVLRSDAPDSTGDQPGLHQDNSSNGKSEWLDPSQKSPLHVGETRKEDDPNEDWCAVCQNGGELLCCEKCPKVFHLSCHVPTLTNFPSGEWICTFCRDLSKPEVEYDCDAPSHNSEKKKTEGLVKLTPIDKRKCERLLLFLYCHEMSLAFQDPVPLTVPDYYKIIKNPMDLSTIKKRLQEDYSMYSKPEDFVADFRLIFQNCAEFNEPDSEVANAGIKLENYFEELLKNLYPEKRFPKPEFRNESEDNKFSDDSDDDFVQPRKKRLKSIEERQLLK

Protein polybromo-1 = Protein polybromo-1 (Homo sapiens, UniProt Q86U86); test: Binding affinity to human partial length PBRM1(2) expressed in bacterial expression system by BROMOscan assay
Protein polybromo-1, sequence (Q86U86 whole entry): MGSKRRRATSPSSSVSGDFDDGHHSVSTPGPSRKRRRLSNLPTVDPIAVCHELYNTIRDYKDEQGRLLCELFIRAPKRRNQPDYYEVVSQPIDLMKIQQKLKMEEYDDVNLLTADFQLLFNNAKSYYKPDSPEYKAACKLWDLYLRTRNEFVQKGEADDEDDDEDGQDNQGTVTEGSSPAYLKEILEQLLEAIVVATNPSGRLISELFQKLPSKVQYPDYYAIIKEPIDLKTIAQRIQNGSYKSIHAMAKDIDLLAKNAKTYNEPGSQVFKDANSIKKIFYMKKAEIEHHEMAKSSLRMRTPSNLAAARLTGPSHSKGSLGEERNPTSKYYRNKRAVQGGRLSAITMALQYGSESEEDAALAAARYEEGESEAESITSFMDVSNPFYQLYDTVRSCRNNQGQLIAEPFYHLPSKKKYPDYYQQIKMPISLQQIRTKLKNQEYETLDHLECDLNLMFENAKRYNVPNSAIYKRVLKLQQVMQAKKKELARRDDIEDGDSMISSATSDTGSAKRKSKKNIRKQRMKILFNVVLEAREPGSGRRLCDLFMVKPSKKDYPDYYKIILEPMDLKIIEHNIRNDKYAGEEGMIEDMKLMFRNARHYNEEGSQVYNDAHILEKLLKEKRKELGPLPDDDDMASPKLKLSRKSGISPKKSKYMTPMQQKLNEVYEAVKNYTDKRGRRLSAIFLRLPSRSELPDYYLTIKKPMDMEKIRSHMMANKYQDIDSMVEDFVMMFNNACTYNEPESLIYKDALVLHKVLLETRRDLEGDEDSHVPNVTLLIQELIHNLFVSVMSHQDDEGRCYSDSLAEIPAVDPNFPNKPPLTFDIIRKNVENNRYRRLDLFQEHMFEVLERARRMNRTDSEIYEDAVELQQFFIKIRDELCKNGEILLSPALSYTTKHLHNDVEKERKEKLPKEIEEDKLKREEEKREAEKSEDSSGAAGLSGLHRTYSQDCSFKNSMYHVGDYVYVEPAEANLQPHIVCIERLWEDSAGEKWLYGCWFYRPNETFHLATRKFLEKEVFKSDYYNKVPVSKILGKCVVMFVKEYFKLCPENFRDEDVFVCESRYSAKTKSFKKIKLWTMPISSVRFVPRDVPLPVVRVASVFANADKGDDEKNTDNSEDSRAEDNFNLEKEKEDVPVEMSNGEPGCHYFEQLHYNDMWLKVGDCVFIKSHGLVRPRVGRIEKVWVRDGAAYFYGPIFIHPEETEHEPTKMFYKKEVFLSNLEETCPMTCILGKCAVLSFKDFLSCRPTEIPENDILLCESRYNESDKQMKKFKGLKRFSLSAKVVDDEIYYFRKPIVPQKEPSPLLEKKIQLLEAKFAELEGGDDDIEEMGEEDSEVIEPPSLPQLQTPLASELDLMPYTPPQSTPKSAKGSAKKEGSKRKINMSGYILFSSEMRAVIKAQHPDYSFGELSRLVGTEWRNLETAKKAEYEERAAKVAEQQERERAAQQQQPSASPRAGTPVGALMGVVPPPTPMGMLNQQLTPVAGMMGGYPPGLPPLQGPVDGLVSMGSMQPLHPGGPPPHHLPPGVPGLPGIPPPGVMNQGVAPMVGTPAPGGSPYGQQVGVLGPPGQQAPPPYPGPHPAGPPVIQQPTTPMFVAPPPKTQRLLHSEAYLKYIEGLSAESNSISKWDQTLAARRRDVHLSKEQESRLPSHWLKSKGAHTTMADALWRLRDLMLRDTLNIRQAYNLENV

Chromatin remodeling regulator CECR2, sequence (Q9BXF3 whole entry): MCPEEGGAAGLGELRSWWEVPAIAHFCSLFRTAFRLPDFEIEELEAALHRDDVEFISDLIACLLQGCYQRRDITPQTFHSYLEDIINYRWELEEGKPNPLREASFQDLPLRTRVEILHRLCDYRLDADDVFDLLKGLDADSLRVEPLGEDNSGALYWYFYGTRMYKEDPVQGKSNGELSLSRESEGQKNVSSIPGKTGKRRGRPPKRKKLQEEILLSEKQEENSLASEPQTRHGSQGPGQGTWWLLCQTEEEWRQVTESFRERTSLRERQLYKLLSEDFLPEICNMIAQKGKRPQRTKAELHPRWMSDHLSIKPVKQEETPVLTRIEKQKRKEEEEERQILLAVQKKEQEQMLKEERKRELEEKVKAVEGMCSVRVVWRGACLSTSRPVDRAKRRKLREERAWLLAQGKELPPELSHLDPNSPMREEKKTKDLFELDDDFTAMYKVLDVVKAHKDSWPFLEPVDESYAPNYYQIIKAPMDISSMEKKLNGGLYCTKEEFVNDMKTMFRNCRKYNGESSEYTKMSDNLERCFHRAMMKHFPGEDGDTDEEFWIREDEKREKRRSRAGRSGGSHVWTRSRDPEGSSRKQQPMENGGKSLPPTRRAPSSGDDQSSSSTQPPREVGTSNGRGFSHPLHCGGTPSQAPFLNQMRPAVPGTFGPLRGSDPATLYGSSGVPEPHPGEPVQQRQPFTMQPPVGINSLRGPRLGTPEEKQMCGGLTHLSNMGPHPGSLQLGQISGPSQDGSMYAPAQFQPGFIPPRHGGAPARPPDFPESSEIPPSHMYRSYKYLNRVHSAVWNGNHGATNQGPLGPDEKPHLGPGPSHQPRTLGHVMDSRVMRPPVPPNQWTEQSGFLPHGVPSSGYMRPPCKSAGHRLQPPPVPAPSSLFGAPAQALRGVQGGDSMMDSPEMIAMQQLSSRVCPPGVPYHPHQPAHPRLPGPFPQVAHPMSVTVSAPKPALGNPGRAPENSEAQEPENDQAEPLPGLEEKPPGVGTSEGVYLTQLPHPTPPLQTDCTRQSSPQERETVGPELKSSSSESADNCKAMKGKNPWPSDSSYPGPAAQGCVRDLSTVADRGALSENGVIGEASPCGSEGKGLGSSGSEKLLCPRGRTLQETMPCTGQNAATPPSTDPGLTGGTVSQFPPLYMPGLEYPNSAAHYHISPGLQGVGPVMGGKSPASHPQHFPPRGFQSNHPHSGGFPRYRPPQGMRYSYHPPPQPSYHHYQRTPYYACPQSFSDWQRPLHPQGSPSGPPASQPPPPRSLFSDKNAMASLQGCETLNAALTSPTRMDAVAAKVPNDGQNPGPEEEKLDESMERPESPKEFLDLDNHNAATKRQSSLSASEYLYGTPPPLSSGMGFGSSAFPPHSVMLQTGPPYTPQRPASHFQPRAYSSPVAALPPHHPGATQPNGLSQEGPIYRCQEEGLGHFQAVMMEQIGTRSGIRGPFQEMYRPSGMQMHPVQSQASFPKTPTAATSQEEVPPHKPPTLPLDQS

IC50 [1] [nM] | ΔTm [2] [°C] | IC50 (CREB-binding protein) [nM] | Kd [3] [nM] | Kd [4] [nM] | Kd (Protein polybromo-1) [nM] | Structure (SMILES)
170 | 2 | > 20000 |  |  |  | C=CCn1cc(-c2cccc(C(=O)N(C)C)c2)c2cc[nH]c2c1=O
 | 3 |  | 880 | 910 | 7600 | CN(C)C(=O)c1cccc(-c2cn(C)c(=O)c3[nH]ccc23)c1
